The record followed here is ChEMBL document CHEMBL1142686, “CoMFA, synthesis, and pharmacological evaluation of (E)-3-(2-carboxy-2-arylvinyl)-4,6-dichloro-1H-indole-2-carboxylic acids: 3-[2-(3-aminophenyl)-2-carboxyvinyl]-4,6-dichloro-1H-indole-2-carboxylic acid, a potent selective glycine-site NMDA receptor antagonist” (J Med Chem, 2005).

Some results are limits rather than exact numbers.

The first assay deals with Glutamate NMDA receptor. The assay is described as follows: In vitro inhibitory concentration against binding of the [3H]glycine to strychnine-insensitive glycine binding sites of rat N-methyl-D-aspartate glutamate receptor.
Conditions: not given
It is filed as protein-complex assay.
By IC50 is commonly meant the midpoint of a concentration-inhibition curve. High values mean lower potency, low ones higher potency. With `O=C(/C=C/c1c(C(=O)[O-])[nH]c2cc(Cl)cc(Cl)c12)Nc1ccccc1.[Na+]` [GAVESTINEL SODIUM], the IC50 was determined as 15.2 nM.

With `O=c1[nH]c2cc(Cl)ccc2c(O)c1-c1cccc(Oc2ccccc2)c1`, the IC50 turned out to be 13.2 nM.

`O=C(O)/C(=C/c1c(C(=O)O)[nH]c2cc(Cl)cc(Cl)c12)c1ccsc1` had an IC50 of 9.6 nM.

The next assay has as its target Glutamate NMDA receptor. Description: Antagonist activity of compound against rat N-methyl-D-aspartate glutamate receptor using 11 nM [3H]glycine. It is filed as functional.
Conditions: not given
`N#C/C(=C/c1c(C(=O)O)[nH]c2cc(Cl)cc(Cl)c12)c1ccc(N)cc1`: the IC50 was 4660 nM. This lies in the single-digit micromolar range.

In the case of `CN(C)C(=O)/C(=C/c1c(C(=O)O)[nH]c2cc(Cl)cc(Cl)c12)c1ccccc1`, 68 nM corresponded to half-maximal inhibition (IC50).

`O=C(O)/C(=C/c1c(C(=O)O)[nH]c2cc(Cl)cc(Cl)c12)c1ccsc1` registered an IC50 of 14 nM.

The species named for a further assay is Rattus norvegicus. The assay is described as follows: In vitro inhibitory concentration against glutamate stimulated accumulation of cyclic GMP in neonatal rat cerebral slices. Type of assay: functional.
Conditions: not given
`O=C(/C=C/c1c(C(=O)[O-])[nH]c2cc(Cl)cc(Cl)c12)Nc1ccccc1.[Na+]` [GAVESTINEL SODIUM] gave an IC50 of 262 nM.

In turn, `O=c1[nH]c2cc(Cl)ccc2c(O)c1-c1cccc(Oc2ccccc2)c1` gave an IC50 of 31 nM.

In the case of `O=C(O)/C(=C/c1c(C(=O)O)[nH]c2cc(Cl)cc(Cl)c12)c1ccsc1`, the midpoint of inhibition, the IC50, lay at 87 nM.

For the next assay, the system named is Mus musculus. The assay is described as follows: In vivo effective dose of compound to protect mice from quinolinic acid seizures upon intravenous administration. It is filed as functional.
Conditions: not given
The ED50 is the midpoint of the dose-response relation. Higher therefore signals weaker potency. Turning to `O=C(/C=C/c1c(C(=O)[O-])[nH]c2cc(Cl)cc(Cl)c12)Nc1ccccc1.[Na+]` [GAVESTINEL SODIUM], the ED50 is greater than 64 mg/kg.

In turn, `O=c1[nH]c2cc(Cl)ccc2c(O)c1-c1cccc(Oc2ccccc2)c1` came in with an ED50 of 5.2 mg/kg.

The molecule `O=C(O)/C(=C/c1c(C(=O)O)[nH]c2cc(Cl)cc(Cl)c12)c1ccsc1` showed an ED50 of 29.5 mg/kg.

A further assay concerns Mus musculus. Description: In vivo effective dose to protect the mouse (DBA/2J) from audiogenic seizures upon intraperitoneal administration. It is filed as functional. As to conditions: ip.
In turn, `O=C(/C=C/c1c(C(=O)[O-])[nH]c2cc(Cl)cc(Cl)c12)Nc1ccccc1.[Na+]` [GAVESTINEL SODIUM] returned an ED50 greater than 25 mg/kg.

Consider `O=c1[nH]c2cc(Cl)ccc2c(O)c1-c1cccc(Oc2ccccc2)c1`, for which the 50% effect level (ED50) was put at a dose of 1 mg/kg.

The molecule `O=C(O)/C(=C/c1c(C(=O)O)[nH]c2cc(Cl)cc(Cl)c12)c1ccsc1` returned an ED50 of 18.6 mg/kg.

In the next assay the test system is Mus musculus. Description: In vivo effective dose against harmaline induced cGMP elevation in mouse cerebellum upon intravenous administration. Type of assay: functional.
Conditions: not given
Regarding `O=c1[nH]c2cc(Cl)ccc2c(O)c1-c1cccc(Oc2ccccc2)c1`, the ED50 was less than 0.05 mg/kg.

The molecule `O=C(O)/C(=C/c1c(C(=O)O)[nH]c2cc(Cl)cc(Cl)c12)c1ccsc1` yielded an ED50 of 35 mg/kg.

The next assay deals with Rattus norvegicus. Description: In vivo effective dose to protect rats against maximal electroshock induced seizures upon intravenous administration. Type of assay: functional.
Conditions: not given
In short, it runs like this: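 Maximal electroshock seizures in adult male CDF rats, compound iv, vehicle water, saline or 50 mM Tris base at 1 mL/kg.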
On the technique in general: In the maximal electroshock model the usual endpoint is tonic extension of the hind limbs.
The molecule `O=C(/C=C/c1c(C(=O)[O-])[nH]c2cc(Cl)cc(Cl)c12)Nc1ccccc1.[Na+]` [GAVESTINEL SODIUM] returned an ED50 greater than 32 mg/kg.

`O=c1[nH]c2cc(Cl)ccc2c(O)c1-c1cccc(Oc2ccccc2)c1`: it took a dose of 3.5 mg/kg to reach the 50% effect level (ED50).

`O=C(O)/C(=C/c1c(C(=O)O)[nH]c2cc(Cl)cc(Cl)c12)c1ccsc1`: it took a dose of 54.1 mg/kg to reach the 50% effect level (ED50).
